# DNMT1 inh: DNMT1 (human) enzyme inhibition. actives 0.83% (n = 360,000). DNMT1 molecular beacon, Hinp1I cleavage, fluorescence. inhibition (reported as % activation of signal), % at 10 µM; in the data active = inhibition above about 50%
# Scp1 inh: blocks human Scp-1 phosphatase activity; Recombinant Scp1, phosphopeptide, malachite green phosphate absorbance; inhibition, % at 20 µM; actives 0.88% (n = 340,000); AID 493091;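 active = inhibition above about 50% at 20 µM, limit read from the data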;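 note: plate controls were DMSO wells with enzyme for no effect and wells lacking enzyme for full effect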
# Target sequence (Q9GZU7 76-261 limits assumed): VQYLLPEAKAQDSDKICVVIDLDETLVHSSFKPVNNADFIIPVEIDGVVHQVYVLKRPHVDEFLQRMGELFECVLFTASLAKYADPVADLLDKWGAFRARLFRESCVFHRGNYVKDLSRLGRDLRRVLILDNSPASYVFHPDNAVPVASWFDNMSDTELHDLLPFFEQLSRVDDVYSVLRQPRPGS
#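 Incubation: 45 min enzyme reaction at room temperature / System: truncated SCP-1 phosphatase (76-261aa) / Reagent: Phospho 17-mer peptide substrate / Buffer or medium: Acidic Tris acetate buffer with magnesium and detergent / Signal: absorbance at 630 nm / Doses: one concentration, 20 µM, with 1.0% DMSO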
# SUMO1-SIM PPI: modulators of human SUMO1-mediated protein-protein interactions; P63165; SUMO1 binding to a labelled peptide, TR-FRET, 1 h; inhibition, % at 20 µM; actives 0.33% (n = 360,000); AID 602429; in the data active = inhibition above about 37%
# UBC9 SUMO inh: blocks human SUMOylation mediated by UBC9; P63279; HTRF SUMOylation assay, SAE1/SAE2 + UBC9, in vitro; inhibition, % at 35 µM; actives 0.36% (n = 290,000); AID 2006; in the data active = inhibition above about 50%, passing the limit was not always enough
# Target sequence (P63279 whole entry, looked up): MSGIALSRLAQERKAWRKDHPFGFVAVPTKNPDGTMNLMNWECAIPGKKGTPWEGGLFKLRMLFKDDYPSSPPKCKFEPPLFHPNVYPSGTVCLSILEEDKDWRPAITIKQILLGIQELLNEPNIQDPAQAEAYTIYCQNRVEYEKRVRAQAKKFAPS
# LMPTP inh: LMPTP (human) inhibition | AID 651560 | P24666 | recombinant LMPTP-A, OMFP fluorogenic substrate, fluorescence intensity | inhibition, % at 20 µM | actives 0.22% (n = 360,000);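 active = compounds that cut the enzyme signal by at least half of the control window in the single-dose screen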;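 note: plate controls were DMSO wells with enzyme plus substrate for no effect and substrate without enzyme for full effect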
# Target sequence (P24666 whole entry, looked up): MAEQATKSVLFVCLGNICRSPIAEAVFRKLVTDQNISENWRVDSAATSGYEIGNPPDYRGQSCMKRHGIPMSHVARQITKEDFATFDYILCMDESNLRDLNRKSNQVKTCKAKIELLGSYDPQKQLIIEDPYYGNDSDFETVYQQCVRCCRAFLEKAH
#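 Buffer or medium: Bis-Tris pH 6.0, DTT, detergent; Assay system: LMPTP-A enzyme; Quantity: 0.625 nM enzyme; Detection: endpoint fluorescence intensity; Times: 50 min dark incubation at room temperature; Controls: substrate-only low control, DMSO enzyme-plus-substrate high control; Doses: single 20 µM dose; Read-out: percent inhibition versus substrate-only and uninhibited controls; Reagent: 400 µM OMFP.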
# STEP inh: blocks human striatal-enriched tyrosine phosphatase | recombinant STEP, OMFP fluorogenic substrate, fluorescence | inhibition, % at 20 µM | actives 0.25% (n = 360,000) | P54829 | AID 588621;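 active = inhibition at 20 µM, scaled per plate between control wells, above about 37%, limit read from the data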;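 note: 0% = DMSO with enzyme and substrate and 100% = substrate only without enzyme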
#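 medium = Bis-Tris buffer pH 6.0, 2.5 mM DTT, 0.005% Tween 20 | test system = STEP (striatal-enriched tyrosine phosphatase) enzyme, cell-free | measure = normalized % inhibition | compound dosing = 20 µM, 1% DMSO | also added = 25 µM OMFP | schedule = reaction 20 min, ambient temperature | measured by = fluorescence read at 480 nm ex / 540 nm em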
# The depositor's hits bear a star; i = inactive; x = no result given; + = active, no number; ! = not active in a repeat. Compounds with a hit are over-represented: about 1.9% of the library has one in this group of screens.
SMILES,DNMT1 inh,Scp1 inh,SUMO1-SIM PPI,UBC9 SUMO inh,LMPTP inh,STEP inh
O=C(NCc1ccccc1)c1ccc2nc(-c3ccco3)c(-c3ccco3)nc2c1,102*,84*,41*,89,75*,9
OC(c1ccc(Cl)c(F)c1)c1ncc(-c2ccccc2F)[nH]1 (stereo not drawn),6,x,2,x,0,0
COc1ccccc1NC(=O)c1sc2nc(-c3ccco3)ccc2c1N,-6,-9,9,54*,4,2
CCCCn1c(N)c(N(CCOC)C(=O)c2c(CC)noc2C)c(=O)[nH]c1=O,10,-9,-4,x,0,1
Cc1ccc(N2NC(=O)/C(=C/c3ccc(-c4ccc(Cl)c(C(=O)O)c4)o3)C2=O)cc1C,13,22,-3,-3,2,8
CN(C)c1ccc(C(=O)C=Cc2ccc([N+](=O)[O-])cc2)cc1,34,x,-14,x,55*,12
CCOC(=O)[C@]12CCCC=C1N(Cc1ccccc1)C(=O)[C@H](CC(=O)N1CCN(C(=O)C3CC3)CC1)C2,x,x,1,x,0,x
Cc1ccccc1NC1=C/C(=N\S(=O)(=O)c2ccc(C(=O)O)cc2)c2ccccc2C1=O,72*,2,69*,88*,9,20
O=C(Nc1ccc2oc(-c3ccncc3)nc2c1)c1ccco1,-1,46,23,28,4,2
OCCN=c1cc(-c2ccccc2)oc2ccc(Cl)cc12,10,-6,-14,-15,-1,-2
COc1cccc(CNc2nc(NCC3CC3)nc3ccsc23)c1OC,-5,x,2,x,60*,-2
Cc1ccc(C(=O)Nc2ccc3nc(C)sc3c2)s1,0,-2,3,-1,1,4
COc1cccc2sc(Nc3nc(-c4cc5ccccc5oc4=O)cs3)nc12,-2,11,61*,15,12,4
O=c1[nH]c2ccccc2nc1/C=C/c1ccc(Cl)cc1,-3,-9,13,14,-1,-2
CC(C)c1onc(C(=O)N2CCN(c3ccc(F)cc3)CC2)c1[N+](=O)[O-],-2,-4,1,12,-1,-1
CCN(CC)CCNC(=O)c1ccc(NC(=O)c2cc(-c3ccco3)nc3ccccc23)cc1,20,15,-19,22,5,1
OC1CCN(Cc2nc(Cc3ccccc3Cl)no2)CC1,0,-7,45*,-4,-1,-2
COCC(C)OC(=O)c1c(N)n(CC(C)C)c2nc3ccccc3nc12 (stereo not drawn),60*,5,41*,24,20,3
O=S(=O)(Nc1cc2nc3ccccc3nc2n1Cc1ccccc1)c1ccc(Cl)cc1,89*,-14,51*,100,38,-13
C[C@H]1O[C@@H](n2cc(F)c(=O)[nH]c2=O)[C@H](O)[C@@H]1O,0,-6,3,x,0,-3
Fc1cccc(NCCc2c[nH]c3ccccc23)n1,-4,4,5,-7,1,-1
O=C(Nc1ccc2c(c1)OCO2)c1cc(-c2ccc(O)cc2)on1,-11,-10,39*,7,1,-3
Cc1ccc(-c2ccc(=O)n(Cc3c(F)cccc3Cl)n2)cc1,1,-9,-14,11,1,-1
C[C@H](CO)N1C[C@H](C)[C@@H](CN(C)S(=O)(=O)c2ccc(F)cc2)Oc2ccc(NC(=O)Nc3ccccc3)cc2C1=O,-5,-4,-1,x,0,-2
Cc1ccc(C)c(N2CCN(S(=O)(=O)c3ccc4c(c3)C(C)(C)C(=O)N4C)CC2)c1,-4,3,0,-2,4,-2
SMILES,DNMT1 inh,Scp1 inh,SUMO1-SIM PPI,UBC9 SUMO inh,LMPTP inh,STEP inh
Cc1cc(/C=c2\sc3nc4ccccc4n3c2=O)c(C)n1-c1ccc(C(=O)O)cc1,43,20,25,18,4,6
CCC(=O)NC1=C(Cl)C(=O)C(NC(=O)CC)=C(Cl)C1=O,-8,25,-5,76*,0,-1
CCc1ccc2c(c1)C(NC(C)=O)C(=O)N2CCN1CCOCC1 (stereo not drawn),3,-2,9,60*,0,-6
O=C(/C=C/c1ccc(Br)o1)OCc1nc2ccsc2c(=O)[nH]1,104*,86*,120*,x,76*,89*
COc1ccccc1Oc1c(C)oc2c(CN3CCN(C)CC3)c(O)ccc2c1=O,x,x,x,52*,x,x
CCCCC(CC)CO (stereo not drawn),0,7,0,x,0,5
CN(C)CCNc1ccc2ncn3c4ccc(O)cc4c(=O)c1c23,86*,-13,-59,x,63*,-6
CCCCn1nnnc1C(c1cc2ccccc2o1)N1CCN(c2cc(C)nc3ccccc23)CC1 (stereo not drawn),x,x,2,x,78*,x
Cc1ccc(OCC(=O)Nc2ccncc2)c(C)c1,-2,-2,5,4,-2,2
O=C(Nc1ccccc1)c1nc[nH]c1C(=O)NCCCCNC(=O)c1[nH]cnc1C(=O)Nc1ccccc1,-15,0,-4,x,0,-5
COc1ccc(Cl)cc1Nc1nnc(-c2ccncc2)s1,39,90*,96*,0,0,83*
CN(C)CCCN=c1cc(-c2ccccc2)oc2ccc(Cl)cc12,52*,-5,-5,22,-6,0
O=C(O)c1cccc(S(=O)(=O)N(Cc2ccccc2)c2ccc(Cl)cc2)c1,3,-5,-1,11,-1,1
Cc1cc2c(NC(=O)Nc3ccc(F)cc3)cccc2nn1,-5,2,-23,98,-2,-3
O=C(CN(c1ccccc1)S(=O)(=O)c1ccccc1)Nc1ccc(F)cc1,-2,-16,0,1,2,-2
O=C(Nc1nnc(-c2ccccc2SCc2ccccc2)s1)Nc1ccccc1F,42,-3,2,70*,-2,1
CCCCOc1ccc(-c2nnn(CC(=O)NCCc3c[nH]c4ccccc34)n2)cc1,1,-14,0,-14,2,7
CC(NC(=O)Cn1ncc(Cl)c(Cl)c1=O)C12CC3CC(CC(C3)C1)C2 (stereo not drawn),59*,0,9,0,1,-1
O=C1CCCc2cc3c(cc21)CC1(C3)Cc2cc3c(cc2C1)C(=O)CCC3,-4,-8,1,82*,6,5
C#CCN1C(=O)S/C(=C\c2ccc(-c3ccc(C(=O)O)cc3C)o2)C1=O,79*,62*,19,32,22,0
CCOC(=O)c1c(NC(=O)CSc2nnc(C)c(=O)[nH]2)sc(C)c1-c1ccc(C)cc1,-3,-5,38*,6,2,3
CC(=O)Nc1ccc(SCC(=O)c2cc(C)n(-c3ccccc3)c2C)cc1,-1,-3,-1,6,-2,1
CCN(CC)c1ccc(NC(=O)CSc2ccsc2[N+](=O)[O-])c(C)c1,53*,19,-6,14,2,5
CCOC(=O)c1sc2nc3c(SCCC(=O)O)cc(C(=O)c4cc(OC)ccc4O)cn3c(=O)c2c1C,104*,27,84*,74*,92*,96*
